In ChEMBL document CHEMBL5046221, “Identification of Pyrimidine-Based Lead Compounds for Understudied Kinases Implicated in Driving Neurodegeneration” (J Med Chem, 2022):
Calls of active or inactive are those of the source. The rule behind the calls is not given here.

Experiments:
[1] = molecular target: T1, Non-receptor tyrosine-protein kinase TYK2 (Homo sapiens, UniProt P29597); assay: Inhibition of human TYK2 (875 to end residues) using GGMEDIYFEFMGGKKK as substrate measured after 40 mins in presence of [gamma33P]ATP by radiometric scintillation counting method
T1 sequence (P29597 whole entry): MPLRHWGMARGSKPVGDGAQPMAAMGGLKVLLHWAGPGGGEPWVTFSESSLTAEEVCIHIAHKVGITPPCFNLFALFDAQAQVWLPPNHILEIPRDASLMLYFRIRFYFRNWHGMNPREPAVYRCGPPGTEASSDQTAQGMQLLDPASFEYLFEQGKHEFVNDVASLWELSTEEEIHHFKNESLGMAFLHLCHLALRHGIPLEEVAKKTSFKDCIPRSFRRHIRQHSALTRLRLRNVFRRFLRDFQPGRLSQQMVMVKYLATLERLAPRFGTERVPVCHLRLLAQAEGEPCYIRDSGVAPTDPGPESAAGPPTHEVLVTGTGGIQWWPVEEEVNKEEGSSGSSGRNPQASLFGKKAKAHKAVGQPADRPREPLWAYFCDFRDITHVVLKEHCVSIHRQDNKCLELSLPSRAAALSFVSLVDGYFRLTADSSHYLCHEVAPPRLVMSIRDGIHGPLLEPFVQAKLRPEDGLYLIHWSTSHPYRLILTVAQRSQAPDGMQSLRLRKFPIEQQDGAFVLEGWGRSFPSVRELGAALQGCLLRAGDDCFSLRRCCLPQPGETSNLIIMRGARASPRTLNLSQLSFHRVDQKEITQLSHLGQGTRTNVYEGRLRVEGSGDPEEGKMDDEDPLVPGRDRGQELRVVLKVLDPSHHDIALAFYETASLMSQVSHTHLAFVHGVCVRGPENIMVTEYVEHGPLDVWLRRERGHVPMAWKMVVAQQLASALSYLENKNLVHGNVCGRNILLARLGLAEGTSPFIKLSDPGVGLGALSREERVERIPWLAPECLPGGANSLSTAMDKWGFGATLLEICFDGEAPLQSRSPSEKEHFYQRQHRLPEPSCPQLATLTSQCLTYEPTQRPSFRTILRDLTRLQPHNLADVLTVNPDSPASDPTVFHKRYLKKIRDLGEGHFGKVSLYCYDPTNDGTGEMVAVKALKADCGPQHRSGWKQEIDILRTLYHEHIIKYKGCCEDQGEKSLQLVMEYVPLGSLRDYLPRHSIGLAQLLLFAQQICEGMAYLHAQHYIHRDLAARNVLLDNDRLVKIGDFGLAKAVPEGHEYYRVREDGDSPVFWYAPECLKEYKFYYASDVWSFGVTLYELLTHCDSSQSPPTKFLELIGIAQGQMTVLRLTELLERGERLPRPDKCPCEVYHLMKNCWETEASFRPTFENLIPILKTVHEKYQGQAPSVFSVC
Outline: (§1)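 Eurofins radiometric enzymatic assay with ATP at Km for each kinase. IC50 was derived from a 9-point dose–response curve run in duplicate.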

[2] = Effective permeability in PBS at 7.4 incubated for 5 hrs by PAMPA analysis; type: ADME; details: pH 7.4, 5 h
Outline: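 PAMPA: DMSO stocks were diluted in PBS pH 7.4 and placed in the donor compartment, with PBS pH 7.4 in the acceptor, for 5 h. Both compartments were quantified by CLND against a calibration curve, with background nitrogen correction. Effective permeability was calculated from donor and acceptor concentrations using measured rather than assumed solubility.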

[3] = Kinetic solubility of compound in PBS at pH 7.4 incubated for 24 hrs by chemiluminscent nitrogen detection method; type: physicochemical; details: buffer, pH 7.4, 24 h
Outline: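 Filtrates were quantified by total chemiluminescent nitrogen determination against a calibration curve, with correction for background nitrogen from DMSO and medium.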

[4] = molecular target: T2, MAP/microtubule affinity-regulating kinase 4 (Homo sapiens, UniProt Q96L34); assay: Displacement of tracer K5 from NLuc fused MARK4 (unknown origin) expressed in HEK293 cells by NanoBRET assay; type: cell-based
T2 sequence (Q96L34 whole entry): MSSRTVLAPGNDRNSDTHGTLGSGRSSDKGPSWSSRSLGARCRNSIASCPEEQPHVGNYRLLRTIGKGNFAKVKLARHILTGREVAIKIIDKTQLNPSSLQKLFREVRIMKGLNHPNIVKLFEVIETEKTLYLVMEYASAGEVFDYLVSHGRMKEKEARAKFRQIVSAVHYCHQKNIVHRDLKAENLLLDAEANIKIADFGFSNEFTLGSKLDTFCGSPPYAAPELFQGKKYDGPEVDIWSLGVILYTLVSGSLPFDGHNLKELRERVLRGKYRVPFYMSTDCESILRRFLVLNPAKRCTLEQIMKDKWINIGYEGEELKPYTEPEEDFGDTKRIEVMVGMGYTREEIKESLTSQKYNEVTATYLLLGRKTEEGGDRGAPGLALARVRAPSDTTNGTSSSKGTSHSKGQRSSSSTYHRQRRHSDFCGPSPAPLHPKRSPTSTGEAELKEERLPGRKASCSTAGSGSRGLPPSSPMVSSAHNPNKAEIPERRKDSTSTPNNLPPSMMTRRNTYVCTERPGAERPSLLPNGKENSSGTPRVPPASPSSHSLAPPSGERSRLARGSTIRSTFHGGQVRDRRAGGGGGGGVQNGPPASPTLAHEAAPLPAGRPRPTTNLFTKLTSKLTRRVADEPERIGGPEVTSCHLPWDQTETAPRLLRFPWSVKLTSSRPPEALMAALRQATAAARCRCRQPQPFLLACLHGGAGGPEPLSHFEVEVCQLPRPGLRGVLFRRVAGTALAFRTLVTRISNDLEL

[5] = molecular target: T3, Serine/threonine-protein kinase 17A (Homo sapiens, UniProt Q9UEE5); assay: Displacement of tracer K9 from NLuc fused DRAK1 (unknown origin) expressed in HEK293 cells by NanoBRET assay; type: cell-based
T3 sequence (Q9UEE5 whole entry): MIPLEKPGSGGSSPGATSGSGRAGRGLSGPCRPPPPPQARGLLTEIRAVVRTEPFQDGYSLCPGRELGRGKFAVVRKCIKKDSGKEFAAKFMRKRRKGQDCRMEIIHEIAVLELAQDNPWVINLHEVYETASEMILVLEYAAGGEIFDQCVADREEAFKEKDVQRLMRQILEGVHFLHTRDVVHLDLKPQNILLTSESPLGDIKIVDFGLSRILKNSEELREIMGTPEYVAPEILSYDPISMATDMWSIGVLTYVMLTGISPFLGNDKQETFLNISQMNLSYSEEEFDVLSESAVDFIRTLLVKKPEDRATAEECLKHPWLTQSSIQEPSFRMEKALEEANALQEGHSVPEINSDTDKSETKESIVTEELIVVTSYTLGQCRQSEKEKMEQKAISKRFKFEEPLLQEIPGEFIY

[6] = molecular target: T4, Macrophage colony-stimulating factor 1 receptor (Homo sapiens, UniProt P07333); assay: Inhibition of recombinant human FMS (538 to end residues) using KKKSPGEYVNIEFG as substrate measured after 40 mins in presence of [gamma33P]ATP by radiometric scintillation counting method
T4 sequence (P07333 whole entry): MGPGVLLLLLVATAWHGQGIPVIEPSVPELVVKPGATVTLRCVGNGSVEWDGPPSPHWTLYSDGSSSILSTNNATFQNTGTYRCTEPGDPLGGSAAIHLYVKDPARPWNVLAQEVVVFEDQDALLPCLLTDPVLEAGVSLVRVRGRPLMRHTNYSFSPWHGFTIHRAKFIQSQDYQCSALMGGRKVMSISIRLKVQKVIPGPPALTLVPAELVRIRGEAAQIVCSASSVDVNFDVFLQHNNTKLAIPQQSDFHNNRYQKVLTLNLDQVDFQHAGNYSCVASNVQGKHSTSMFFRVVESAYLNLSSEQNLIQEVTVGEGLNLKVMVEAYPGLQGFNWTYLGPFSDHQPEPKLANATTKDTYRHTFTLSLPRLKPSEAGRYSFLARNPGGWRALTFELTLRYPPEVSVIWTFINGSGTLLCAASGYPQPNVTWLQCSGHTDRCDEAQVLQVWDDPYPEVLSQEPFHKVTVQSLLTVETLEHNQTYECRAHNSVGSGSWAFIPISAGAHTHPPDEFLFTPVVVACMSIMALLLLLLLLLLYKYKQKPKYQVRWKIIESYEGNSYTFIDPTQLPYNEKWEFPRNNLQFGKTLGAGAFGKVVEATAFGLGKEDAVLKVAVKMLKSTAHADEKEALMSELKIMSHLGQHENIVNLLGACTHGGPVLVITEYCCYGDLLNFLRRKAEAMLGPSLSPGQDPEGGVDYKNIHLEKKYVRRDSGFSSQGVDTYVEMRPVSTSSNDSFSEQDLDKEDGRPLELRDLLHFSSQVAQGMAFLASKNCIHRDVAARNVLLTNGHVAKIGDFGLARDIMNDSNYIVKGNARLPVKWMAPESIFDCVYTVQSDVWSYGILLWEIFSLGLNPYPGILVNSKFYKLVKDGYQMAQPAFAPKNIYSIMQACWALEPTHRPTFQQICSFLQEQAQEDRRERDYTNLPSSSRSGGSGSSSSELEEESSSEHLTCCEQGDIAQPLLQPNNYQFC
Outline: (§2)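 Eurofins radiometric kinase assay run at ATP equal to Km for each kinase. 9-point dose–response in duplicate gives the IC50.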

[7] = molecular target: T4, Macrophage colony-stimulating factor 1 receptor; assay: Inhibition of NanoLuc-fused CSF1R (unknown origin) expressed in HEK293 cells incubated for 2 hrs by NanoBRET assay; type: cell-based
[8] = molecular target: T1, Non-receptor tyrosine-protein kinase TYK2; assay: Inhibition of NanoLuc-fused TYK2 (unknown origin) expressed in HEK293 cells incubated for 2 hrs by NanoBRET assay; type: cell-based
Outline: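 Cellular NanoBRET target-engagement assays were run by Carna Biosciences to the manufacturer's protocol. Dose–response was in singlicate, with compounds tested at concentrations up to 10 μM.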

[9] = molecular target: T5, MAP/microtubule affinity-regulating kinase 3 (Homo sapiens, UniProt P27448); assay: Displacement of tracer K9 from NLuc fused MARK3 (unknown origin) expressed in HEK293 cells by NanoBRET assay; type: cell-based
Target sequence in this assay (P27448 whole entry, the tested form may be a part): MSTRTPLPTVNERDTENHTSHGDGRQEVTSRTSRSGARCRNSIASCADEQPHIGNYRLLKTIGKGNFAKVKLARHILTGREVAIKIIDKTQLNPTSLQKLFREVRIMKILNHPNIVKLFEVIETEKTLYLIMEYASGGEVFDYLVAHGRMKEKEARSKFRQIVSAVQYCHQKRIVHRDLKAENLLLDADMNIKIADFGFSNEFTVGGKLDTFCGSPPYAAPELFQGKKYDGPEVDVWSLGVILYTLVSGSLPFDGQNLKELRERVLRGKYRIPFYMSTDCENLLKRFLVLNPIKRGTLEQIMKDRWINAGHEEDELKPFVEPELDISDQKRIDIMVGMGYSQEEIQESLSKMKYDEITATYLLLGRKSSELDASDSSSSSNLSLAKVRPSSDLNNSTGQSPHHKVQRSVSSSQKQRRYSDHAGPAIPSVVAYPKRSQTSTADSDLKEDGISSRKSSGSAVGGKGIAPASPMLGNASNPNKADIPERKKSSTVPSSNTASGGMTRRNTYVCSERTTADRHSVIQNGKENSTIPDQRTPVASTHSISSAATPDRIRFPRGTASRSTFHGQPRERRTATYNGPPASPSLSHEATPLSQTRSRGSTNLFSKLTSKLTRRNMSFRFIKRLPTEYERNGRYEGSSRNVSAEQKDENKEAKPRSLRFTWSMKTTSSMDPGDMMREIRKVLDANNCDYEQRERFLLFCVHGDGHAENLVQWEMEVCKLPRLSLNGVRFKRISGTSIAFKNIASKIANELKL

[10] = molecular target: Tyrosine-protein kinase JAK2 (Homo sapiens) (UniProt O60674); assay: Inhibition of recombinant human JAK2 (808 to end residues) using KTFCGTPEYLAPEVRREPRILSEEEQEMFRDFDYIADWC as substrate at 1 uM incubated for 40 mins in presence of [gamma-33P-ATP] by radiometric scintillation assay relative to control
Sequence of Tyrosine-protein kinase JAK2 (Homo sapiens) (O60674 whole entry): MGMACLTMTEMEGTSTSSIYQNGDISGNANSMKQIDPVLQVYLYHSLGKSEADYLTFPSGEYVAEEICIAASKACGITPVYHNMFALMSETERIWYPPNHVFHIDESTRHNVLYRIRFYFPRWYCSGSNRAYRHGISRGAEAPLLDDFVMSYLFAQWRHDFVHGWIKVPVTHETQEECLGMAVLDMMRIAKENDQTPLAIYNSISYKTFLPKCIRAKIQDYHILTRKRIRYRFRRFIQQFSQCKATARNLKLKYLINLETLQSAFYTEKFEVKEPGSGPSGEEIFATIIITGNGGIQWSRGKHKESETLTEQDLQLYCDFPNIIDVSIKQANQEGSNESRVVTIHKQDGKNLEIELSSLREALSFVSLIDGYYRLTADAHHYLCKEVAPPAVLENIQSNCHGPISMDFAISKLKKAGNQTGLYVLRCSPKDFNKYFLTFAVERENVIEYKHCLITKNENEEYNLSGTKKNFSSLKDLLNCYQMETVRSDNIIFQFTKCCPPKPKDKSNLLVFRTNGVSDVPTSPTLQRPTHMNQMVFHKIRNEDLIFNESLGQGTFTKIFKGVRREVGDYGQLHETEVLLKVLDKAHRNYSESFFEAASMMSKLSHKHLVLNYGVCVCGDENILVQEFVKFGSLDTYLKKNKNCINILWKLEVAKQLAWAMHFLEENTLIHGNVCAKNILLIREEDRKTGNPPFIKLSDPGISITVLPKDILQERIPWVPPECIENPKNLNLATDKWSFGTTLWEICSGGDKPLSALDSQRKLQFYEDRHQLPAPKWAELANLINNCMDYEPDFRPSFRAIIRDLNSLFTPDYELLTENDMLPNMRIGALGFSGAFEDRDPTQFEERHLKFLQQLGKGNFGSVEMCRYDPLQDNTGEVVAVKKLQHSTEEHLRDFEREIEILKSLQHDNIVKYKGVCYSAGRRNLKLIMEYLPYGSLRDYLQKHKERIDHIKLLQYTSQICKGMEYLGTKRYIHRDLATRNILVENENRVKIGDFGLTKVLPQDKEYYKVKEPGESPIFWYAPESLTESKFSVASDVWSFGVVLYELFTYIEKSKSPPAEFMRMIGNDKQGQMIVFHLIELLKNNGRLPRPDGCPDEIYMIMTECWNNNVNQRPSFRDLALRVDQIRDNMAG
Outline: (§3)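 Eurofins radiometric kinase assay with ATP at Km for each kinase. Compound was tested at a single 1 μM concentration in duplicate, and the result is reported as percent of control.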

[11] = molecular target: T6, Serine/threonine-protein kinase TBK1 (Homo sapiens, UniProt Q9UHD2); assay: Displacement of tracer K5 from NLuc fused TBK1 (unknown origin) expressed in HEK293 cells by NanoBRET assay; type: cell-based
T6 sequence (Q9UHD2 whole entry): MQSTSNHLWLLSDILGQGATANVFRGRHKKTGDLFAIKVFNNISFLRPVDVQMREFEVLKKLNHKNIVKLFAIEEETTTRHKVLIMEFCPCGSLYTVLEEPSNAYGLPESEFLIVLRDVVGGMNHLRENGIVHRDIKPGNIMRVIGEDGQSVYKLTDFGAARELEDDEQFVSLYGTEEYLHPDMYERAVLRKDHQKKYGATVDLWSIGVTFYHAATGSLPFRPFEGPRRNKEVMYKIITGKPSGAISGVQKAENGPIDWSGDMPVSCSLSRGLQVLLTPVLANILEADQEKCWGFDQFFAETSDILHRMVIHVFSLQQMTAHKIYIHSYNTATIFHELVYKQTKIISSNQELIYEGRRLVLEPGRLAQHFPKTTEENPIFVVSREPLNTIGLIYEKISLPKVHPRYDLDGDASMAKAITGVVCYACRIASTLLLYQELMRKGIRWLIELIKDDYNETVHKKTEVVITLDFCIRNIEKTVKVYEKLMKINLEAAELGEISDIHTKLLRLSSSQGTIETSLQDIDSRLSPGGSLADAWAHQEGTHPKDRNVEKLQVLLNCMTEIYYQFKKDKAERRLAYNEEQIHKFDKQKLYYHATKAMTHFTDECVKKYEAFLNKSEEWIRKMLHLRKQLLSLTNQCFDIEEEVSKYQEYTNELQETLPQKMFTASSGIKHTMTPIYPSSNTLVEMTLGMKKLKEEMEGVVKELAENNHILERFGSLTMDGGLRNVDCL
Outline: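 HEK293 cells grown in DMEM with 10% FBS at 37 °C, 5% CO2. NanoBRET assay run in dose–response per manufacturer's protocol with tracer K-5 at 0.5 μM. SEM calculated for assays run more than once.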

[12] = molecular target: Aurora kinase B (Homo sapiens) (UniProt Q96GD4); assay: Inhibition of full length recombinant human AURKB using AKRRRLSSLRA as substrate at 1 uM incubated for 40 mins in presence of [gamma-33P-ATP] by radiometric scintillation assay relative to control; outline: as §3
[13] = molecular target: BMP-2-inducible protein kinase (Homo sapiens, UniProt Q9NSY1); assay: Inhibition of 1recombinant human BMP2K using myelin basic protein as substrate incubated for 120 mins in presence of [gamma-33P-ATP] by radiometric scintillation assay
[14] = molecular target: High affinity nerve growth factor receptor (Homo sapiens, UniProt P04629); assay: Inhibition of human TrkA (440 to end residues) using KKKSPGEYVNIEFG as substrate measured after 40 mins in presence of [gamma33P]ATP by scintillation counting method; outline: as §2
[15] = Inhibition of human TTBK1 (1 to 479 residues) using Casein as substrate measured after 40 mins in presence of [gamma33P]ATP by scintillation counting method; outline: as §2
[16] = molecular target: T7, MAP/microtubule affinity-regulating kinase 4 (Homo sapiens) (UniProt Q96L34); assay: Inhibition of recombinant full length human MARK4 using KKKVSRSGLYRSPSMPENLNRPR as substrate incubated for 40 mins in presence of [gamma-33ATP] by scintillation counting based radiometry assay; outline: as §1
T7 sequence (whole entry): T2 sequence (Q96L34 whole entry)

[17] = molecular target: T5, MAP/microtubule affinity-regulating kinase 3; assay: Inhibition of recombinant full length human MARK3 using KKKVSRSGLYRSP as substrate incubated for 40 mins in presence of [gamma-33ATP] by scintillation counting based radiometry assay; outline: as §1
Target sequence in this assay (P27448 whole entry, looked up, the tested form may be a part): as the sequence (P27448 whole entry, the tested form may be a part) above

[18] = molecular target: NUAK family SNF1-like kinase 1 (Homo sapiens) (UniProt O60285); assay: Inhibition of recombinant human ARK5 (2 to end residues) using KKKVSRSGLYRSPSMPENLNRPR as substrate incubated for 40 mins in presence of [gamma-33ATP] by scintillation counting based radiometry assay; outline: as §1
[19] = molecular target: Serine/threonine-protein kinase MARK1 (Homo sapiens) (UniProt Q9P0L2); assay: Inhibition of recombinant human MARK1 (2 to end residues) using KKKVSRSGLYRSPSMPENLNRPR as substrate incubated for 40 mins in presence of [gamma-33ATP] by scintillation counting based radiometry assay; outline: as §1
Sequence of Serine/threonine-protein kinase MARK1 (Homo sapiens) (Q9P0L2 whole entry, looked up, the tested form may be a part): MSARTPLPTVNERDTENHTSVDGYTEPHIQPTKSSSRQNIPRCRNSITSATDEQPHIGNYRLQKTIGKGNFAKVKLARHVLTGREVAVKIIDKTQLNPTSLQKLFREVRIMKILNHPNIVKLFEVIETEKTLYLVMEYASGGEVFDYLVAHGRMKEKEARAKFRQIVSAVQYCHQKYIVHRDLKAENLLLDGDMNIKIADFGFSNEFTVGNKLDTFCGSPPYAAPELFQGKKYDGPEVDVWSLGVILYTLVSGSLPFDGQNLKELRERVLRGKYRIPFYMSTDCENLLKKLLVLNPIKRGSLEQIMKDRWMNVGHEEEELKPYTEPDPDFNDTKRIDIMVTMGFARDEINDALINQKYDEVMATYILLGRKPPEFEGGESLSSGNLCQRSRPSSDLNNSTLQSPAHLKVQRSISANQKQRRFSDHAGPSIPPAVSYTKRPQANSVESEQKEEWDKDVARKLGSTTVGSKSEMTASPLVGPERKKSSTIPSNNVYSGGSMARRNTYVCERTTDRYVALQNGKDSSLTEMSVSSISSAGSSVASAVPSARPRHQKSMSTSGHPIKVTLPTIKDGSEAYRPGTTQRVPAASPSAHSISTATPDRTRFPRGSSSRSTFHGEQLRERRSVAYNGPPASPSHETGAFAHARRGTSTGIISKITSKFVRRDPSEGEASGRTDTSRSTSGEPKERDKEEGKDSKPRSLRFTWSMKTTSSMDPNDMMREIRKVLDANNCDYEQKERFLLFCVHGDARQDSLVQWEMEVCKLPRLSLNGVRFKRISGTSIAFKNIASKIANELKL

[20] = molecular target: Mitogen-activated protein kinase kinase kinase 9 (Homo sapiens) (UniProt P80192); assay: Inhibition of recombinant human MLK1 (134 to 414 residues) using casein as substrate incubated for 40 mins in presence of [gamma-33ATP by scintillation counting based radiometry assay; outline: as §1
[21] = molecular target: T8, Serine/threonine-protein kinase 17B (Homo sapiens) (UniProt O94768); assay: Inhibition of recombinant human DRAK2 using KKRPQRRYSNVF as substrate after 120 mins in presence of [gamma-33ATP] by scintillation counting based radiometry assay; outline: as §1
T8 sequence (whole entry): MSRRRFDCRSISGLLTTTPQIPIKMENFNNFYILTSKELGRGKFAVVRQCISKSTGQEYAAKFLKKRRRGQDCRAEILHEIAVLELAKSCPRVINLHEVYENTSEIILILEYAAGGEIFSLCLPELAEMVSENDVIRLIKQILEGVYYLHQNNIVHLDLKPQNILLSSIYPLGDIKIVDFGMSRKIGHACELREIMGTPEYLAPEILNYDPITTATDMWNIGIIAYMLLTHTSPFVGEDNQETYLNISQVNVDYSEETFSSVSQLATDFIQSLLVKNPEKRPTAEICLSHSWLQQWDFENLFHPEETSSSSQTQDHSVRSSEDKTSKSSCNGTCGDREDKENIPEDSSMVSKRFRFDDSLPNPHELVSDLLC

[22] = molecular target: AP2-associated protein kinase 1 (Homo sapiens, UniProt Q2M2I8); assay: Inhibition of human AAK1 using peptide as substrate incubated for 120 mins in presence of [gamma-33ATP] by scintillation counting based radiometry assay; outline: as §2
[23] = molecular target: T9, Serine/threonine-protein kinase 17A (Homo sapiens) (UniProt Q9UEE5); assay: Inhibition of recombinant human DRAK1 using KKLNRTLSFAEPG as substrate after 40 mins in presence of [gamma-33ATP] by scintillation counting based radiometry assay; outline: as §2
T9 sequence (whole entry): T3 sequence (Q9UEE5 whole entry)

| SMILES | Kinetic solubility [3] [µM] | IC50 [4] [µM] | IC50 [5] [µM] | IC50 [9] [µM] | % control [10] [%] | IC50 [11] [µM] | Peff [2] | inhibition [19] | also measured |
| --- | --- | --- | --- | --- | --- | --- | --- | --- | --- |
| NS(=O)(=O)c1ccc(CNc2ccnc(Nc3cccc(NC(=O)N4CCCC4)c3)n2)cc1 | 147 | > 10 | > 10 | > 10 | 62 | > 10 | – | – | IC50 [1]: 0.033 µM; Peff ([2]; BLD = below limit of detection): Bld; IC50 [6]: 0.305 µM; IC50 [7]: > 10 µM; IC50 [8]: > 10 µM |
| NS(=O)(=O)c1ccc(CNc2nc(Nc3cccc(NC(=O)N4CCCC4)c3)ncc2C2CC2)cc1 | 85.6 | > 10 | > 10 | > 10 | 107 | > 10 | 2.6 10^-6 cm/s | – | % control [12]: 61%; IC50 [13]: 2.92 µM; IC50 [14]: 0.477 µM; IC50 [15]: 0.128 µM |
| c1cc(CN2CCOCC2)cc(Nc2ncc(C3CC3)c(NCCc3c[nH]cn3)n2)c1 | – | 0.808 | 3.62 | 4.01 | – | > 10 | 5.61 10^-7 cm/s | Active | inhibition [16]: Active; Kinetic_solubility [3]: 173.6 µM; inhibition [17]: Active; inhibition [18]: Active; inhibition [20]: Active |
| Cc1nn(CC(F)(F)F)cc1Nc1ncc(Br)c(NCCCNC(=O)C2CCC2)n1 | 40.3 | 3.54 | 0.126 | > 10 | – | 0.321 | 3.73 10^-6 cm/s | Active | inhibition [21]: Active; inhibition [22]: Active; inhibition [23]: Active |
